Screening data as filed in PubChem.
GASC1 inh = inhibitors of human demethylase GASC-1 KDM4C; hit rate 0.15% among 96,000; Q9H3R0; GST-KDM4C 2-372, H3K9me3 peptide, LANCE TR-FRET; inhibition, % at 12.5 µM;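 active = mean replicate inhibition above about 25%, with at least 55% of replicates also reaching it, limit read from the data, passing the limit was not always enough; inconclusive = only one of those two conditions met; inactive = neither condition met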
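Test system – GST-tagged GASC-1 (JMJD2C) catalytic fragment, aa 2-372 · Medium – HEPES buffer, pH 7.5, plus ascorbate · Reagent – H3K9me3 peptide with Fe(II)/2OG · Compound – one test concentration per compound · Timing – 30 min reaction, 60 min detection, RT · Technique – TR-FRET with Eu antibody and ULight streptavidin, EDTA stop · Read-out basis – inhibition from TR-FRET ratio decrease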
T cruzi growth-1 = inhibitors of T. cruzi proliferation; inhibition, % at 8.34 µM; T. cruzi beta-gal in NIH3T3, GalScreen luminescence, 90 h; hit rate 5.9% among 77,000;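 active = mean inhibition above about 93%, with at least 55% of replicates each passing it, limit read from the data, passing the limit was not always enough; inconclusive = only one of those two conditions holds; inactive = neither condition holds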
IDH1 mut inh = inhibitors of human IDH1 R132H. O75874. IDH1 R132H reductase, diaphorase/resazurin fluorescence, 60 min. inhibition, % at 10 µM. hit rate 0.18% among 70,000; in the data active = inhibition above about 34%; inconclusive = no clear call, values can overlap the other calls; inactive = below about 11%;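 also: 0% = DMSO and 100% = no enzyme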
Target sequence (O75874 whole entry R132H): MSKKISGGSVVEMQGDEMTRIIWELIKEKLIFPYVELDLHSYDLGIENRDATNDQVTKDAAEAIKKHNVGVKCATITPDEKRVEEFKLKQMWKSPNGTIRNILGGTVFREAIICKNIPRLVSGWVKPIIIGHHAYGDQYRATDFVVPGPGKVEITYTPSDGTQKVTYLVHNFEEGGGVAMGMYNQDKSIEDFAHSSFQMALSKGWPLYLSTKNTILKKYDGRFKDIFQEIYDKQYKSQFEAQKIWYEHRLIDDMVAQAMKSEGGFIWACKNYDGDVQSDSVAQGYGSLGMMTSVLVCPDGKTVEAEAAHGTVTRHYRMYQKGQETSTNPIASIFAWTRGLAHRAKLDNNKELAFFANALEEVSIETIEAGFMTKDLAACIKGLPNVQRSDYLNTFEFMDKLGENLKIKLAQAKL
T cruzi growth-2 = blocks T. cruzi growth in NIH3T3 host cells; shares compounds with T cruzi growth-1; T. cruzi beta-gal in NIH3T3, GalScreen luminescence, 90 h; inhibition, % at 8.35 µM; hit rate 72% among 5,600; AID 651739;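 active = mean replicate inhibition above about 95% and at least 55% of replicates individually reaching it, limit read from the data; inconclusive = only one of the two criteria is met; inactive = neither criterion is met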
T cruzi growth-3 = blocks T. cruzi growth in NIH3T3 host cells | inhibition, % at 2.09 µM | shares compounds with T cruzi growth-1 | T. cruzi beta-gal in NIH3T3, GalScreen luminescence, 90 h | hit rate 21% among 5,600;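 active = mean inhibition above about 95%, with at least 55% of replicates also reaching it, limit read from the data; inconclusive = meets just one of the two conditions; inactive = meets neither condition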;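 also: plate controls were neutral control median for no effect and positive control median for full effect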
NIH3T3 tox = NIH/3T3 (mouse) viability loss; cytotoxicity (signal decrease), % at 8.35 µM; shares compounds with T cruzi growth-1; hit rate 14% among 5,600; NIH/3T3 viability, CellTiter-Glo ATP luminescence, 90 h;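 active = mean signal decrease across replicates above about 35% based on untreated-well scatter, with enough replicates individually passing, limit read from the data; inconclusive = no rule stated though some were filed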;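 also: 0% = median of neutral control wells and 100% = median of positive control wells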
3T3 cytotox 2 = cytotoxicity in mouse NIH/3T3 fibroblasts | shares compounds with T cruzi growth-1 | NIH/3T3 viability, CellTiter-Glo ATP luminescence, 90 h | inhibition, % at 24.9 µM | hit rate 56% among 5,600;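 active = mean loss of cell viability signal at or above a set limit, and enough replicates individually reaching it; inconclusive = meets only the mean limit or only the replicate share; inactive = meets neither condition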;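 also: 0% = median of neutral control wells and 100% = median of positive control wells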
Starred values were filed as active, the others as inactive; ? = inconclusive; . = no result given. Shown is part of a subset that was picked to be rich in hits.

SMILES | GASC1 inh | T cruzi growth-1 | IDH1 mut inh | T cruzi growth-2 | T cruzi growth-3 | NIH3T3 tox | 3T3 cytotox 2
O=S(=O)(Cc1ccccc1)N1C[C@@H]2N[C@H](C1)C2c1ccc(-c2ccccc2)cc1 (stereo partly specified) | -2.8 | . | . | . | . | . | .
C[C@H]1CN([C@@H](C)CO)C(=O)Cc2cc(NC(=O)C3CCCCC3)ccc2O[C@@H]1CN(C)C(=O)NC1CCCCC1 | 0.3 | 23.1 | -0.9 | . | . | . | .
COc1ccccc1CNC(=O)c1ccc(Cl)c(S(=O)(=O)N2CCOCC2)c1 | . | . | -0.8 | . | . | . | .
C[C@H]1CN([C@@H](C)CO)S(=O)(=O)c2ccc(C#CC3CCCC3)cc2O[C@H]1CN(C)Cc1cccnc1 | 2.2 | 116.6* | . | 102.7* | 94.5 | 23.2 | 104.3*
Nc1c(C(=O)NCc2ccccc2)c2nc3ccccc3nc2n1CCO | . | . | 0.9 | . | . | . | .
N#C[C@@H]1[C@H](c2ccc(-c3cccc(F)c3)cc2)[C@@H](CO)N1S(=O)(=O)c1cccc(F)c1 | -2.4 | 101.5* | . | 105.5* | 102.9* | 13.9 | 104.7*
COc1cccc(C(=O)Nc2ccc3c(c2)OC[C@@H](C)N(CCc2ccccc2)C[C@@H](C)[C@H](OC)CN(C)C3=O)c1 | -1.3 | 117.6* | 0.2 | 103.2* | 76.7 | 10.2 | -4.7
C[C@@H]1CN([C@H](C)CO)S(=O)(=O)c2ccc(C#CCN(C)C)cc2O[C@H]1CN(C)Cc1ccc(F)cc1 | 15.5 | 115.5* | -3.8 | ? | 91.0 | 56.9* | 107.4*
CC(C)C#Cc1ccc2c(c1)O[C@@H](CN(C)CC1CCCC1)[C@H](C)CN([C@H](C)CO)S2(=O)=O | -2.6 | 92.0* | 0.1 | 104.5* | 98.1* | 54.8* | 104.5*
CC(C)C#Cc1ccc2c(c1)O[C@@H](CN(C)Cc1ccccc1)[C@@H](C)CN([C@H](C)CO)S2(=O)=O | 0.3 | 110.8* | 0.3 | 107.0* | 78.9 | 1.8 | 103.9*
COc1cccc(-c2ccc([C@H]3[C@@H](CO)N4CCCCN(CC5CCOCC5)C[C@@H]34)cc2)c1 | . | 68.4 | . | . | . | . | .
COCC#Cc1ccc([C@H]2[C@H](CO)N3CCCCN(S(=O)(=O)c4cccc(OC)c4)C[C@@H]23)cc1 | 0.4 | 107.7* | . | 97.2* | 39.3 | 12.6 | ?
C[C@@H]1CN([C@H](C)CO)C(=O)c2cc(NC(=O)Nc3ccc(F)cc3)ccc2O[C@H]1CN(C)Cc1ccc(-c2ccccc2)cc1 | -0.7 | 47.9 | . | . | . | . | .
C[C@H](CO)N1C[C@H](C)[C@H](CN(C)Cc2cncnc2)Oc2cc(C3=CCCCC3)ccc2S1(=O)=O | 1.1 | 50.3 | -0.1 | . | . | . | .
COc1ccc(CSCC(N)C(=O)O)cc1Br (stereo unspecified) | . | . | 0.4 | . | . | . | .
CC(C)C#Cc1ccc([C@@H]2[C@@H](C#N)N(C(=O)c3ccccn3)[C@H]2CO)cc1 | -1.0 | 94.6 | . | . | . | . | .
Cc1ccccc1NC(=O)CSc1nc(N)c2c3c(sc2n1)COC(C)(C)C3 | . | . | -0.1 | . | . | . | .
C[C@@H]1CCCCO[C@@H](CN(C)C(=O)Nc2ccc(F)cc2)[C@@H](C)CN([C@H](C)CO)C(=O)c2cc(NC(=O)Nc3ccc(C(F)(F)F)cc3)ccc2O1 | -1.1 | 90.6 | . | . | . | . | .
CO[C@@H]1CN(C)C(=O)c2cc(NS(=O)(=O)c3ccccc3)ccc2OC[C@@H](C)N(C(=O)NC(C)C)C[C@H]1C | 0.4 | 2.4 | 0.0 | . | . | . | .
COc1ccccc1CN1CC[C@@H]2[C@H]1c1cc(C#Cc3ccccc3)ccc1N[C@@H]2CO | 3.9 | -9.6 | . | . | . | . | .
C[C@H](CO)N1C[C@H](C)[C@@H](CN(C)C(=O)C2CCC2)Oc2ncc(/C=C/c3ccccc3)cc2C1=O | -0.4 | 59.5 | -0.4 | . | . | . | .
COc1ccc(CNC(=O)C[C@H]2C[C@H]3c4cc(NC(=O)C5CCC5)ccc4O[C@H]3[C@H](CO)O2)cc1 | -2.8 | -3.3 | -0.1 | . | . | . | .
COc1cccc(C#Cc2ccc3c(c2)O[C@H](CN(C)S(=O)(=O)c2ccccc2F)[C@H](C)CN([C@@H](C)CO)S3(=O)=O)c1 | -5.0 | 124.7* | 0.1 | 108.8* | 104.0* | -9.1 | 12.4
COCC#Cc1ccc2c(c1)O[C@H](CN(C)Cc1cccnc1)[C@H](C)CN([C@H](C)CO)S2(=O)=O | 0.5 | 9.1 | 0.3 | . | . | . | .
